In brackets after ≈: the same amount, converted by molar mass.
Legend:
Klebsiella pneumoniae [1] = test: Antibacterial activity against ESBL positive Klebsiella pneumoniae ATCC 700603 after 24 hrs by resazurin dye based microdilution assay; assay type: functional; conditions: Klebsiella pneumoniae, 700603, 24 h
Method in brief: (§1)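 MIC taken as the lowest concentration giving visible inhibition and/or by resazurin (1 mg/mL). Gentamicin was the control. Run in duplicate, repeated at least three times.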

Klebsiella pneumoniae [2] = test: Antibacterial activity against carbapenemase positive Klebsiella pneumoniae BAA 1705 after 24 hrs by resazurin dye based microdilution assay; assay type: functional; conditions: BAA 1705, 24 h; method in brief: as §1
Leishmania panamensis = test: Antileshmanial activity against EpiR/GFP fused Leishmania panamensis MHOM/CO/87/UA140 intracellular amastigotes infected in human […] cells after 72 hrs by flow cytometric method; assay type: functional, cell-based; conditions: MHOM/CO/87/UA140, 72 h
Method in brief: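 PMA-treated U-937 cells (3 × 10^5 cells/mL) infected with stationary-phase GFP L. panamensis promastigotes (15:1), 3 h at 34 °C, then washed. After 24 h, compounds added at 50, 12.5, 3.125 and 0.78 µg/mL for 72 h at 37 °C. EC50 by Probit; triplicate, two experiments.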

Candida albicans [3] = test: Antifungal activity against Candida albicans ATCC 10231 incubated for 48 hrs under dark condition by broth microdilution method; assay type: functional; conditions: ATCC 10231, 48 h
Method in brief: (§2)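 CLSI M27-A3 broth microdilution in RPMI-1640, DMSO ≤1%, compounds at 250-0.98 µg/mL final. Inoculum 1-5 × 10^3 CFU/mL. Incubated 48 h at 30 °C in a moist dark chamber, read at OD405. MIC80 and MIC50 taken from % inhibition dose-response curves (mean ± SEM, triplicate). Amphotericin B was the positive control.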

Cryptococcus neoformans [4] = test: Antifungal activity against Cryptococcus neoformans ATCC 32264 incubated for 48 hrs under dark condition by broth microdilution method; assay type: functional; conditions: ATCC 32264, 48 h; method in brief: as §2
Candida albicans [5] = test: Growth inhibition of Candida albicans ATCC 10231 at 250 ug/ml incubated for 48 hrs under dark condition by broth microdilution method relative to control; assay type: functional; conditions: ATCC 10231, 48 h, read-out: GI
Method in brief: (§3)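 CLSI M27-A3 broth microdilution in RPMI-1640, DMSO ≤1%. Inoculum 1-5 × 10^3 CFU/mL. Incubated 48 h at 30 °C, dark. % inhibition = 100 − (OD405 test − sterility control)/(OD405 growth control − sterility control), with growth and sterility control wells. Triplicate.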

Candida albicans [6] = test: Growth inhibition of Candida albicans ATCC 10231 at 125 ug/ml incubated for 48 hrs under dark condition by broth microdilution method relative to control; assay type: functional; conditions: ATCC 10231, 48 h, read-out: GI; method in brief: as §3
Candida albicans [7] = test: Growth inhibition of Candida albicans ATCC 10231 at 62.5 ug/ml incubated for 48 hrs under dark condition by broth microdilution method relative to control; assay type: functional; conditions: ATCC 10231, 48 h, read-out: GI; method in brief: as §3
Candida albicans [8] = test: Growth inhibition of Candida albicans ATCC 10231 at 31.25 ug/ml incubated for 48 hrs under dark condition by broth microdilution method relative to control; assay type: functional; conditions: ATCC 10231, 48 h, read-out: GI; method in brief: as §3
Candida albicans [9] = test: Growth inhibition of Candida albicans ATCC 10231 at 15.62 ug/ml incubated for 48 hrs under dark condition by broth microdilution method relative to control; assay type: functional; conditions: ATCC 10231, 48 h, read-out: GI; method in brief: as §3
Candida albicans [10] = test: Growth inhibition of Candida albicans ATCC 10231 at 7.8 ug/ml incubated for 48 hrs under dark condition by broth microdilution method relative to control; assay type: functional; conditions: ATCC 10231, 48 h, read-out: GI; method in brief: as §3
Candida albicans [11] = test: Growth inhibition of Candida albicans ATCC 10231 at 3.4 ug/ml incubated for 48 hrs under dark condition by broth microdilution method relative to control; assay type: functional; conditions: ATCC 10231, 48 h, read-out: GI
Cryptococcus neoformans [12] = test: Growth inhibition of Cryptococcus neoformans ATCC 32264 at 250 ug/ml incubated for 48 hrs under dark condition by broth microdilution method relative to control; assay type: functional; conditions: ATCC 32264, 48 h, read-out: GI; method in brief: as §3
Cryptococcus neoformans [13] = test: Growth inhibition of Cryptococcus neoformans ATCC 32264 at 125 ug/ml incubated for 48 hrs under dark condition by broth microdilution method relative to control; assay type: functional; conditions: ATCC 32264, 48 h, read-out: GI; method in brief: as §3
Cryptococcus neoformans [14] = test: Growth inhibition of Cryptococcus neoformans ATCC 32264 at 62.5 ug/ml incubated for 48 hrs under dark condition by broth microdilution method relative to control; assay type: functional; conditions: ATCC 32264, 48 h, read-out: GI; method in brief: as §3
Cryptococcus neoformans [15] = test: Growth inhibition of Cryptococcus neoformans ATCC 32264 at 31.25 ug/ml incubated for 48 hrs under dark condition by broth microdilution method relative to control; assay type: functional; conditions: ATCC 32264, 48 h, read-out: GI; method in brief: as §3
Cryptococcus neoformans [16] = test: Growth inhibition of Cryptococcus neoformans ATCC 32264 at 15.62 ug/ml incubated for 48 hrs under dark condition by broth microdilution method relative to control; assay type: functional; conditions: ATCC 32264, 48 h, read-out: GI; method in brief: as §3
Cryptococcus neoformans [17] = test: Growth inhibition of Cryptococcus neoformans ATCC 32264 at 7.8 ug/ml incubated for 48 hrs under dark condition by broth microdilution method relative to control; assay type: functional; conditions: ATCC 32264, 48 h, read-out: GI; method in brief: as §3
Cryptococcus neoformans [18] = test: Growth inhibition of Cryptococcus neoformans ATCC 32264 at 3.4 ug/ml incubated for 48 hrs under dark condition by broth microdilution method relative to control; assay type: functional; conditions: ATCC 32264, 48 h, read-out: GI
Staphylococcus aureus [19] = test: Antibacterial activity against methicillin-sensitive Staphylococcus aureus ATCC 25923 after 24 hrs by resazurin dye based microdilution assay; assay type: functional; conditions: ATCC 25923, 24 h; method in brief: as §1
Staphylococcus aureus [20] = test: Antibacterial activity against methicillin-resistant Staphylococcus aureus ATCC 43300 after 24 hrs by resazurin dye based microdilution assay; assay type: functional; conditions: ATCC 43300, 24 h
Method in brief: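 Broth microdilution in Mueller Hinton broth, inoculum 5 × 10^5 – 8 × 10^5. Compound stocks diluted in MHB with 5% DMSO and 0.1% Tween 80. Incubation 24 h at 35-37 °C. MIC is the lowest concentration with visible growth inhibition and/or by resazurin (1 mg/mL) read-out. Gentamicin as control. Run in duplicate, replicated at least three times.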

Staphylococcus aureus [21] = test: Antibacterial activity against vancomycin-intermediate Staphylococcus aureus after 24 hrs by resazurin dye based microdilution assay; assay type: functional; method in brief: as §1
Escherichia coli = test: Antibacterial activity against Escherichia coli ATCC 25922 after 24 hrs by resazurin dye based microdilution assay; assay type: functional; conditions: ATCC 25922, 24 h; method in brief: as §1
Pseudomonas aeruginosa = test: Antibacterial activity against Pseudomonas aeruginosa ATCC 27853 after 24 hrs by resazurin dye based microdilution assay; assay type: functional; conditions: ATCC 27853, 24 h; method in brief: as §1
Neisseria gonorrhoeae = test: Antibacterial activity against beta lactamase positive Neisseria gonorrhoeae ATCC 31426 by oxidase test; assay type: functional
Method in brief: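 Agar dilution MIC on GC agar with 1% isovitalex containing increasing compound concentrations. Plates inoculated with about 1×10^4 CFU (5 µL). MIC is the lowest concentration that inhibited growth, with growth confirmed by oxidase test. Run in duplicate, repeated at least three times.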

Plasmodium falciparum = test: Antiplasmodial activity against chloroquine-sensitive Plasmodium falciparum 3D7 assessed as reduction in parasitic LDH activity after 48 hrs by Malstat reagent based […] method; assay type: functional; conditions: 3D7, 48 h
Method in brief: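 Unsynchronized P. falciparum 3D7 at 0.5% parasitemia and 1% hematocrit in RPMI with 3% Albumax II. Exposed to 100, 25, 6.25 and 1.56 µg/mL for 48 h at 37 °C under 90% N2/5% CO2/5% O2. After three freeze-thaw cycles, LDH measured with Malstat and NBT/PES, 1 h in the dark, read at 650 nm. IC50 by Probit; triplicate, ≥2 experiments.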

U-937 = test: Cytotoxicity against human U937 cells after 72 hrs by MTT assay; assay type: cell-based; conditions: u-937, 72 h
Method in brief: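 Exponentially growing U-937 at 1 × 10^5 cells/mL in RPMI-1640 with 10% FBS were exposed to 200, 50, 12.5 and 3.125 µg/mL for 72 h at 37 °C, 5% CO2. MTT for 3 h, stopped with isopropanol/SDS, formazan read at 570 nm, blank-corrected. LC50 by Probit from % viability against untreated cells. Triplicate, at least two independent experiments.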

Trypanosoma cruzi = test: Antitrypanosomal activity against Trypanosoma cruzi Tulahuen intracellular amastigote harboring LacZ infected in human U937 cells after 72 hrs by CPRG/Nonidet reagent based spectrophotometric method; assay type: functional, cell-based; conditions: U-937, 72 h
Method in brief: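 U-937 cells at 2.5 × 10^5 cells/mL in RPMI-1640 with 10% serum and 0.1 µg/mL PMA were infected with β-galactosidase-transfected Tulahuen epimastigotes at 5 parasites per cell. Infected cells were exposed to 50, 12.5, 3.125 and 0.78 µg/mL for 72 h. CPRG (100 uM) and 0.1% Nonidet P-40 were added for 3 h, read at 570 nm. EC50 by Probit. Triplicate, at least two experiments; benznidazole as reference.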

COc1cc(C2=NN(C=O)C(c3cccc(Nc4ccnc5cc(Cl)ccc45)c3)C2)cc(OC)c1OC (stereo not given)
MIC (Klebsiella pneumoniae [1]): > 1000 µg/mL | MIC (Klebsiella pneumoniae [2]): > 1000 µg/mL | EC50 (Leishmania panamensis): 6.79 µg/mL (≈ 13.1 µM) | MIC50 (Candida albicans [3]): ≥ 250 µg/mL | MIC80 (Candida albicans [3]): ≥ 250 µg/mL | MIC50 (Cryptococcus neoformans [4]): ≥ 250 µg/mL | MIC80 (Cryptococcus neoformans [4]): ≥ 250 µg/mL | inhibition of growth at 250 µg/mL (Candida albicans [5]): 43.9% | inhibition of growth at 125 µg/mL (Candida albicans [6]): 26.7% | inhibition of growth at 62.5 µg/mL (Candida albicans [7]): 23.7% | inhibition of growth at 31.25 µg/mL (Candida albicans [8]): 19.7% | inhibition of growth at 15.62 µg/mL (Candida albicans [9]): 19.6% | inhibition of growth at 7.8 µg/mL (Candida albicans [10]): 5.72% | inhibition of growth at 3.4 µg/mL (Candida albicans [11]): 5.34% | inhibition of growth at 250 µg/mL (Cryptococcus neoformans [12]): 0% | inhibition of growth at 125 µg/mL (Cryptococcus neoformans [13]): 0% | inhibition of growth at 62.5 µg/mL (Cryptococcus neoformans [14]): 0% | inhibition of growth at 31.25 µg/mL (Cryptococcus neoformans [15]): 0% | inhibition of growth at 15.62 µg/mL (Cryptococcus neoformans [16]): 0% | inhibition of growth at 7.8 µg/mL (Cryptococcus neoformans [17]): 0% | inhibition of growth at 3.4 µg/mL (Cryptococcus neoformans [18]): 0% | MIC (Staphylococcus aureus [19]): > 1000 µg/mL | MIC (Staphylococcus aureus [20]): > 1000 µg/mL | MIC (Staphylococcus aureus [21]): > 1000 µg/mL | MIC (Escherichia coli): > 1000 µg/mL | MIC (Pseudomonas aeruginosa): > 1000 µg/mL | MIC (Neisseria gonorrhoeae): > 1000 µg/mL | EC50 (Plasmodium falciparum): 24.3 µg/mL (≈ 47 µM) | LC50 (U-937): 17.4 µg/mL (≈ 33.7 µM) | EC50 (Trypanosoma cruzi): 7.22 µg/mL (≈ 14 µM)
